Reference: ChEMBL document CHEMBL5620424, “Design, synthesis and evaluation of novel 2-phenyl-3-(1H-pyrazol-4-yl)pyridine positive allosteric modulators for the M4 mAChR” (Eur J Med Chem, 2023)
The source made the active and inactive calls. No cut-off for these calls is given here.

Experiments:
[1] = molecular target: T1, Muscarinic acetylcholine receptor M1 (Homo sapiens) (UniProt P11229); experiment: Positive allosteric modulation at human M1 mAChR expressed in Flp-In-CHO cells at 10 uM incubated for 5 mins by AlphaScreen SureFire Ultra pERK1/2 assay
T1 sequence (whole entry): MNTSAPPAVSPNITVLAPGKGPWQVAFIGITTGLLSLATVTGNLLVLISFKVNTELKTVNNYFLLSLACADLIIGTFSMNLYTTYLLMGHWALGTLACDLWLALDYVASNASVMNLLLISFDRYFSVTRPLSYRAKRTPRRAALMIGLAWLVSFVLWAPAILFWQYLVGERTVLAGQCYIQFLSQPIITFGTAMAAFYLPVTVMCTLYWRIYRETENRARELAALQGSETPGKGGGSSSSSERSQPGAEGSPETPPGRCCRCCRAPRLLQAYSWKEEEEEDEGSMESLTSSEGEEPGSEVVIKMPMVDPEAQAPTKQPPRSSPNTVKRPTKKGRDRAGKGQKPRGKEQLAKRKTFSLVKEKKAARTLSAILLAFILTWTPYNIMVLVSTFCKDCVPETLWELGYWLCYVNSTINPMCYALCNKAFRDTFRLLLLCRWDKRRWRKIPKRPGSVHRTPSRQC

[2] = molecular target: Muscarinic acetylcholine receptor M3 (Homo sapiens) (UniProt P20309); experiment: Positive allosteric modulation at human M3 mAChR expressed in Flp-In-CHO cells at 10 uM incubated for 5 mins by […]; assay type: cell-based
How it was run: (§1)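 FlpInCHO cells stably expressing human M1–M5 mAChRs, serum-deprived in HBSS 4 h at 37 °C, then ACh (10 nM–10 μM) with or without modulator at 10 μM for 5 min at 37 °C. Cells lysed and frozen overnight. pERK1/2 measured by AlphaScreen SureFire Ultra, as % of response to 10% FBS.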

[3] = Drug concentration in brain of naive C57BL/6J mouse at 10 mg/kg, ip measured after 20 to 30 mins; assay type: ADME, organism-based; settings: in vivo, time 20-30 min, read-out: Ct
How it was run: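 Male C57Bl/6J mice, naïve, 10–12 weeks old, dosed i.p. at 10 mg/kg in 10% DMSO, 1.1% Tween 80, 21.8 mM Tris. Blood by cardiac puncture under anaesthesia at 20 or 90 min (n = 2–3 per time point). Brain concentration corrected for compound in brain vasculature. Mean nM ± SEM reported; Kp = Cbrain/Cplasma, reported as a range.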

[4] = molecular target: T2, Muscarinic acetylcholine receptor M4 (Homo sapiens) (UniProt P08173); experiment: Displacement of 3[H]-NMS from human M4 mAChR expressed in Flp-In-CHO cells assessed as binding co-operativity (log alpha) incubated for 6 hrs in presence of ACh by microbeta2 plate reader assay; assay type: cell-based; settings: filed as positive allosteric modulator
T2 sequence (whole entry): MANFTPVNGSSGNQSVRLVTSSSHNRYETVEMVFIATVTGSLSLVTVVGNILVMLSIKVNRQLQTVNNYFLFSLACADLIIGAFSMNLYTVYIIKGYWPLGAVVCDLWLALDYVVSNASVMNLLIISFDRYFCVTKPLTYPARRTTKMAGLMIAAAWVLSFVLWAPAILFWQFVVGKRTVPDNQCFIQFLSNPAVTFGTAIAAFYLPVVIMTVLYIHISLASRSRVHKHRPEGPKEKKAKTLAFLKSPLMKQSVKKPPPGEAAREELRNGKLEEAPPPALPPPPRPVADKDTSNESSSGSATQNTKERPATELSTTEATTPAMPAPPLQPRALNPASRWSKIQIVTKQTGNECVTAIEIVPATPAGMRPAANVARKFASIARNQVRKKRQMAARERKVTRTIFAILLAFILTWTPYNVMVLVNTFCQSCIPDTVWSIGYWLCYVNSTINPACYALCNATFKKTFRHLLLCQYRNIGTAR
How it was run: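 Intact FlpInCHO-hM4 cells, 20,000/well grown overnight, in HBSS pH 7.4 with [3H]-NMS 0.5 nM, ACh (0.01 μM–10 mM) and modulator (0.1–10 μM), shaken 6 h at room temperature. Washed with ice-cold 0.9% NaCl, then scintillation counting. Nonspecific binding defined with 10 μM atropine. pKB and log α(ACh) from global fit to allosteric ternary complex model, with log α′(NMS) fixed at –3 under strong negative cooperativity. 4–5 experiments in duplicate.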

[5] = molecular target: T2, Muscarinic acetylcholine receptor M4 (Homo sapiens); experiment: Positive allosteric modulation at Rluc-tagged human M4 mAChR expressed in Flp-In-CHO cells co-expressing eYFP-tagged beta-arrestin 2 assessed as ACh-mediated beta-arrestin 2 recruitment co-operativity (log alpha beta) incubated for 5 mins by luminometry; assay type: cell-based; settings: filed as positive allosteric modulator
How it was run: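 FlpInCHO cells co-transfected with human M4-Rluc8 (20 ng/well) and β-arrestin-2-eYFP (80 ng/well) using PEI, assayed after 48 h. Coelenterazine h (5 μM) preincubated 5 min, then ACh plus modulator ranges for 5 min at 37 °C; BRET at 475/535 nm. Fit to simplified operational model with slope 1 and KB fixed from binding. 4–5 experiments in duplicate.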

[6] = molecular target: T3, Muscarinic acetylcholine receptor M5 (Homo sapiens) (UniProt P08912); experiment: Positive allosteric modulation at human M5 mAChR expressed in Flp-In-CHO cells at 10 uM incubated for 5 mins by […]; assay type: cell-based
T3 sequence (whole entry): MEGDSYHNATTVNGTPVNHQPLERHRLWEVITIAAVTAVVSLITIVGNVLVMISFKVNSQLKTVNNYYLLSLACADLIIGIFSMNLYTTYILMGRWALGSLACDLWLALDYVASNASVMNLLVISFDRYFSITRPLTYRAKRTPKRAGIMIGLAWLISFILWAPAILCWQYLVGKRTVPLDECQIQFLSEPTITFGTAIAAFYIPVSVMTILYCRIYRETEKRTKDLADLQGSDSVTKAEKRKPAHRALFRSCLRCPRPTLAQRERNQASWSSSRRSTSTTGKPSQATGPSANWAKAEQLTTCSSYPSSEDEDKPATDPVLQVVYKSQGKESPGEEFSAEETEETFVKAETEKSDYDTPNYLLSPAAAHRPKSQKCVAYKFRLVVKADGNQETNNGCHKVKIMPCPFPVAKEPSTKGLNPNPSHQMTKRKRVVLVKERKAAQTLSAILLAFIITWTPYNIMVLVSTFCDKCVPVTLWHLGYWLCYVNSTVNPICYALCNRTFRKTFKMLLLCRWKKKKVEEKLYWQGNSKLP
How it was run: as §1

[7] = molecular target: T2, Muscarinic acetylcholine receptor M4 (Homo sapiens); experiment: […] human M4 mAChR expressed in Flp-In-CHO cells co-expressing CAMYEL biosensor assessed as change in baseline response at 10 uM incubated for 5 mins by BRET assay relative to control; assay type: cell-based
How it was run: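 FlpInCHO cells stably expressing human M4 mAChR, transiently transfected with CAMYEL cAMP BRET biosensor (60 ng/well, PEI), assayed 48 h later in HBSS pH 7.4. Full ACh concentration-response curve alone or with modulator at 1 or 10 μM, co-added with coelenterazine h (5 μM), 5 min, 37 °C. Three-parameter logistic fit; ACh curve values subtracted from ACh+modulator values. Δbaseline and ΔEmax given as % of maximal ACh response without modulator. 4 experiments in duplicate, SEM pooled.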

[8] = filed as positive allosteric modulator

Muscarinic acetylcholine receptor M3 (Homo sapiens), sequence (P20309 whole entry, looked up): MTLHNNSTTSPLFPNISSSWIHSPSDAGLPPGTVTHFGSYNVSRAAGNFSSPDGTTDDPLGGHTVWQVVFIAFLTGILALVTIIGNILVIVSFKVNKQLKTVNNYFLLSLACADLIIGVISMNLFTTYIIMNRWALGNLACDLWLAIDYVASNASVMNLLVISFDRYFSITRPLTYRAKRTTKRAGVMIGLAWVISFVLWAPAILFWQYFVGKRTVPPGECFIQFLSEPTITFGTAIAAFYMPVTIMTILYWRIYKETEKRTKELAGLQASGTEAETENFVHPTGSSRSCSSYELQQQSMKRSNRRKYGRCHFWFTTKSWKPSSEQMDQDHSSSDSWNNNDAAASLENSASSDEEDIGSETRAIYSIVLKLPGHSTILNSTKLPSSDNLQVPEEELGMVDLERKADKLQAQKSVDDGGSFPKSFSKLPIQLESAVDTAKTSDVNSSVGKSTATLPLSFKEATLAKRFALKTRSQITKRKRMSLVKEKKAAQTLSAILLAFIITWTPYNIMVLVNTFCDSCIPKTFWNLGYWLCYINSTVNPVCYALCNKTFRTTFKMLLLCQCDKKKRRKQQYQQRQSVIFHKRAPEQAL

Row | Activity [1] | Activity [2] | concentration [3] [nM] | log(activity) [4] | log(activity) [5] | Activity [6] | Activity [7, 8] [%] | Activity [7] [%] | SMILES
1 | inactive | inactive | 2140 | 2.04 | 1.55 | inactive | 51.4 |  | Cc1ccc(-c2cnn(CC3CCCC3)c2)c(-c2ccc(F)c(F)c2)n1
2 | inactive | inactive | 982 | 1.87 | 1.18 | inactive |  | 8.48 | Cc1ccc(-c2cnn(CC3CCCC3)c2)c(-c2ccc(N)c([N+](=O)[O-])c2)n1
3 | inactive | inactive | 481 | 2.12 | 1.94 | inactive | 103 |  | Cc1ccc(-c2cnn(CC3CCCC3)c2)c(-c2ccc3c(c2)C(=O)N(C)C3)n1
